Results as given in ChEMBL document CHEMBL1795267, “Synthesis of enantiomerically pure D- and L-bicyclo[3.1.0]hexenyl carbanucleosides and their antiviral evaluation” (Bioorg Med Chem, 2011).
In brackets after ≈: the same amount, converted by molar mass. Activity calls are given as the source filed them. The rule behind the calls is not given here.

How the values were obtained:
MT4 = assay: Toxicity against human MT4 cells by MTT assay; type: cell-based
How it was run: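 Uninfected MT-4 cells (HTLV-1-carrying T4+ line) at 1.0×10^5 cells/mL in RPMI-1640/10% FBS, gentamycin, 2 mM L-glutamine, run in triplicate alongside infected cultures for 5 days at 37 °C, 5% CO2. Compounds were diluted from DMSO, final DMSO ≤0.5%. Read by MTT (1.5 h), formazan dissolved in acidic 2-propanol, A540/690. CC50 is the concentration reducing viability by 50%.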

[1] = test system: Human immunodeficiency virus 2; assay: Antiviral activity against HIV2 ROD infected in human MT4 cells assessed as reduction in virus induced cytopathicity measured 5 days post infection by MTT assay; type: functional, organism-based; details: Human immunodeficiency virus 2, ISOLATE ROD, MT4, 120 h
How it was run: (§1)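 MT-4 cells (HTLV-1-carrying human T cells; RPMI-1640, 10% FBS, 2 mM L-glutamine) infected with cell-free HIV-1 IIIB or HIV-2 ROD at 100 TCID50/mL for 1.5 h at 37 °C, then plated at 1.0×10^5 cells/mL with serial compound dilutions (DMSO stock, at most 0.5% DMSO final) in triplicate. Cultured 5 days at 37 °C. Virus-induced cytopathicity read by MTT. IC50 is the concentration giving 50% protection.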

Coxsackievirus B1 = assay: Antiviral activity against Coxsackie virus B1 up to 100 ug/mL; type: functional, organism-based
Poliovirus 3 = assay: Antiviral activity against Human poliovirus 3 up to 100 ug/mL; type: functional, organism-based
[2] = test system: Human immunodeficiency virus 1; assay: Antiviral activity against HIV1 3B infected in human MT4 cells […] with HTLV1 assessed as reduction in virus induced cytopathicity measured 5 days post infection by MTT assay; type: functional, organism-based; details: Human immunodeficiency virus 1, 3B, MT4, 120 h; how it was run: as §1
[3] = Selectivity index, ratio of CC50 for human MT4 cells to IC50 for HIV1 3B; type: functional
How it was run: (§2)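 Uninfected MT-4 cells (1.0×10^5 cells/mL) were cultured for 5 days at 37 °C with compound in parallel with the infected cultures. Viability was read by MTT (1.5 h with MTT, formazan dissolved in acidic 2-propanol, absorbance at 540/690 nm). CC50 is the concentration reducing viability of uninfected cells by 50%. Index = CC50/IC50 against the HIV-1 IIIB or HIV-2 ROD MT-4 assay.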

Coxsackievirus B3 = assay: Antiviral activity against Coxsackie virus B3 up to 100 ug/mL; type: functional, organism-based
[4] = Selectivity index, ratio of CC50 for human MT4 cells to IC50 for HIV2 ROD; type: functional; how it was run: as §2
Influenza B virus = assay: Antiviral activity against influenza B virus Panama up to 100 ug/mL; type: functional, organism-based
Human alphaherpesvirus 2 = assay: Antiviral activity against HSV2; type: functional, organism-based
Influenza A virus [5] = assay: Antiviral activity against Influenza A virus H3N2 Johannesburg up to 100 ug/mL; type: functional, organism-based
Influenza A virus [6] = assay: Antiviral activity against influenza A virus H1N1 Taiwan up to 100 ug/mL; type: functional, organism-based
[7] = test system: Feline infectious peritonitis virus; assay: Antiviral activity against Feline infectious peritonitis virus WSU up to 100 ug/mL; type: functional
Feline coronavirus = assay: Antiviral activity against Feline coronavirus WSU up to 100 ug/mL; type: functional, organism-based

SMILES	CC50 (MT4)	IC50 [1]	inhibition (Coxsackievirus B1)	inhibition (Poliovirus 3)	IC50 [2]	Ratio CC50/IC50 [3]	inhibition (Coxsackievirus B3)	Ratio CC50/IC50 [4]	inhibition (Influenza B virus)	IC50 (Human alphaherpesvirus 2)	inhibition (Influenza A virus [5])	inhibition (Influenza A virus [6])	inhibition [7]	inhibition (Feline coronavirus)
Nc1ccn([C@H]2C=C[C@]3(CO)C[C@H]23)c(=O)n1	61.8 µg/mL (≈ 282 µM)	> 61.8 µg/mL	inactive	inactive	> 61.8 µg/mL	<1	inactive	<1	–	–	–	–	–	–
Nc1ccn([C@H]2CC[C@@H](CO)O2)c(=O)n1 [ZALCITABINE]	10.66 µg/mL (≈ 50.5 µM)	0.04 µg/mL (≈ 0.189 µM)	–	–	0.043 µg/mL (≈ 0.204 µM)	248.73	–	266.7	–	–	–	–	–	–
Nc1nc(O)c2ncn([C@@H]3C=C[C@@]4(CO)C[C@@H]34)c2n1	> 100 µg/mL	> 100 µg/mL	inactive	inactive	> 100 µg/mL	–	inactive	–	–	–	–	–	–	–
O=c1ccn([C@@H]2C=C[C@@]3(CO)C[C@@H]23)c(=O)[nH]1	–	–	inactive	inactive	> 100 µg/mL	–	inactive	–	–	–	–	–	–	–
Nc1ccn([C@@H]2C=C[C@@]3(CO)C[C@@H]23)c(=O)n1	> 100 µg/mL	> 100 µg/mL	inactive	inactive	> 100 µg/mL	–	inactive	–	–	–	–	–	–	–
Cc1cn([C@@H]2C=C[C@@]3(CO)C[C@@H]23)c(=O)[nH]c1=O	> 100 µg/mL	2.27 µg/mL (≈ 9.69 µM)	inactive	inactive	1.18 µg/mL (≈ 5.02 µM)	>85.09	inactive	>44.05	inactive	59.2 µg/mL (≈ 253 µM)	inactive	inactive	inactive	inactive
Nc1ncnc2c1ncn2[C@@H]1C=C[C@@]2(CO)C[C@@H]12	–	> 100 µg/mL	inactive	inactive	> 100 µg/mL	–	inactive	–	–	–	–	–	–	–
Cc1cn([C@H]2C=C[C@]3(CO)C[C@H]23)c(=O)[nH]c1=O	8.558 µg/mL (≈ 36.5 µM)	0.112 µg/mL (≈ 0.478 µM)	inactive	inactive	0.033 µg/mL (≈ 0.141 µM)	263	inactive	76	–	–	–	–	–	–
O=c1[nH]cnc2c1ncn2[C@H]1CC[C@@H](CO)O1 [DIDANOSINE]	> 100 µg/mL	5.76 µg/mL (≈ 24.4 µM)	–	–	2.31 µg/mL (≈ 9.78 µM)	>43.29	–	>17.38	–	–	–	–	–	–
O=c1nc(O)ccn1[C@H]1C=C[C@]2(CO)C[C@H]12	> 100 µg/mL	> 100 µg/mL	inactive	inactive	> 100 µg/mL	–	inactive	–	–	–	–	–	–	–
Nc1ncnc2c1ncn2[C@H]1C=C[C@]2(CO)C[C@H]12	> 100 µg/mL	–	inactive	inactive	40.5 µg/mL (≈ 166 µM)	>2.47	inactive	–	–	–	–	–	–	–
